According to ChEMBL document CHEMBL2040729, “Lead optimization of 17β-HSD1 inhibitors of the (hydroxyphenyl)naphthol sulfonamide type for the treatment of endometriosis” (J Med Chem, 2012):

How the values were obtained:
[1] = target: T1, 17-beta-hydroxysteroid dehydrogenase type 1 (Homo sapiens) (UniProt P14061); assay: Inhibition of human placenta cytosolic 17betaHSD1 using [3H]E1 as substrate at 10 nM after 10 mins by radioflow detection assay
T1 sequence (whole entry): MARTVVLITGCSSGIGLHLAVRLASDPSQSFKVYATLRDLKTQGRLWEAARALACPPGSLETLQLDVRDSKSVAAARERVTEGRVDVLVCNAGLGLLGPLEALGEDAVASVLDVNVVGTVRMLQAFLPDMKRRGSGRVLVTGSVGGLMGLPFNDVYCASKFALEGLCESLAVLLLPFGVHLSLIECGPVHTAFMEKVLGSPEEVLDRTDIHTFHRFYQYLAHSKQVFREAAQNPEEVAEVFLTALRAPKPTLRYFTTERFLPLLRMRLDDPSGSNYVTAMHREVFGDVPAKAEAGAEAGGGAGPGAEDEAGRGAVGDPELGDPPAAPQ

[2] = target: T2, 17-beta-hydroxysteroid dehydrogenase type 1 (Homo sapiens, UniProt P14061); assay: Inhibition of human placenta cytosolic 17betaHSD1 using [3H]E1 as substrate after 10 mins by radioflow detection assay
T2 sequence (P14061 whole entry): T1 sequence (whole entry)
Procedure, shortened: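 Cytosolic 17β-HSD1 from fresh human placenta, obtained by ammonium sulfate precipitation. Incubated at 37 °C in 50 mM phosphate buffer with 20% glycerol and EDTA, with NADH 500 μM and compound (DMSO 1% final). Started with unlabeled + [3H]-E1 (500 nM final), stopped after 10 min with HgCl2, ether-extracted. E1/E2 quantified by radioflow HPLC as % conversion. At least three independent experiments.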

[3] = target: T3, 17-beta-hydroxysteroid dehydrogenase type 2 (Homo sapiens, UniProt P37059); assay: Inhibition of human placenta microsomal 17betaHSD2 using [3H]E2 as substrate after 20 mins by radioflow detection assay
T3 sequence (P37059 whole entry): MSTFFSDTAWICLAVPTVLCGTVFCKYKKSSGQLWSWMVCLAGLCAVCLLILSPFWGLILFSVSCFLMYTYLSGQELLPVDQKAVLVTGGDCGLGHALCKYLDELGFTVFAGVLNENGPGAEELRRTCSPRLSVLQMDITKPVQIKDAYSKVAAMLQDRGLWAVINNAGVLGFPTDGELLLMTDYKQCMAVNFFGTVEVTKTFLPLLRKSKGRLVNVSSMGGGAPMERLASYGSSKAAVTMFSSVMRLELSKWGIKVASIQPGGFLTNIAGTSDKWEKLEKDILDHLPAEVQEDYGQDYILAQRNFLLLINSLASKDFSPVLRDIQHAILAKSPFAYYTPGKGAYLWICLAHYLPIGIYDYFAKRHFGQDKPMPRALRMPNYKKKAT
Procedure, shortened: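 Microsomal (pellet) fraction of fresh human placenta incubated with NAD+ 1500 μM, compound, and unlabeled + [3H]-E2 (500 nM final) for 20 min at 37 °C. Stopped with 1 mM HgCl2, ether-extracted. Steroids separated by HPLC with radioflow detection, conversion computed. Mean of three determinations.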

Callithrix jacchus [4] = species: Callithrix jacchus; assay: Inhibition of mormoset placenta cytosolic 17betaHSD1 using [3H]E1 as substrate at 50 nM after 10 mins by radioflow detection assay
Callithrix jacchus [5] = species: Callithrix jacchus; assay: Inhibition of mormoset placenta microsomal 17betaHSD2 using [3H]E2 as substrate at 50 nM after 20 mins by radioflow detection assay
[6] = target: T4, Estrogen receptor (Homo sapiens) (UniProt P03372); assay: Relative binding affinity to human recombinant ERalpha receptor using [3H]E2 as substrate after 1 hr by liquid scintillation counting relative to E2
T4 sequence (whole entry): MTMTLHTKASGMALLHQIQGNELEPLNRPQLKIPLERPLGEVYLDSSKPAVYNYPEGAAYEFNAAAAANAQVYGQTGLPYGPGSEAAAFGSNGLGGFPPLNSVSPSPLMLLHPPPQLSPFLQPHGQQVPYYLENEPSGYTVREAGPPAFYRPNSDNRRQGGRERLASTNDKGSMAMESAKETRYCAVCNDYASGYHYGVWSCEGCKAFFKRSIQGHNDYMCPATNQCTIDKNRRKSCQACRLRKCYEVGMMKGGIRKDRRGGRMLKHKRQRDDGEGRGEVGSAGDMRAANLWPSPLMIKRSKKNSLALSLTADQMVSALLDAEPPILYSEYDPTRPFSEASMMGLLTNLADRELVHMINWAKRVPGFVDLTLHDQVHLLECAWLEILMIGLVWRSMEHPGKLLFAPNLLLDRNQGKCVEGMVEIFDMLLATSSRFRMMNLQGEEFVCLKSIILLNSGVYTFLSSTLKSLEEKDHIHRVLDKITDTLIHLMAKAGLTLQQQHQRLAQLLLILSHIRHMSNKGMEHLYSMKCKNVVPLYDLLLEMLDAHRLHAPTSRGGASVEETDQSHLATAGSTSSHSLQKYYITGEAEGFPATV
Procedure, shortened: (§1)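 Recombinant human ERα or ERβ (0.25 pmol) incubated 1 h at rt with [3H]-E2 (10 nM) and compound in DMSO (5% final). Nonspecific binding defined with diethylstilbestrol 10 μM. Bound complex captured on hydroxyapatite, washed, resuspended in ethanol, counted by liquid scintillation. Concentrations displacing 50% of bound label compared with E2, which is set at 100%.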

[7] = target: Estrogen receptor beta (Homo sapiens) (UniProt Q92731); assay: Relative binding affinity to human recombinant ERbeta receptor using [3H]E2 as substrate after 1 hr by liquid scintillation counting relative to E2; procedure, shortened: as §1
[8] = target: T2, 17-beta-hydroxysteroid dehydrogenase type 1; assay: Inhibition of 17betaHSD1 in human T47D cells using [3H]E1 as substrate incubated for 30 mins prior to substrate addition measured after 30 mins by radioflow detection assay; type: cell-based
Procedure, shortened: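 T47D cells kept in RPMI 1640 with 10% FCS, glutamine, insulin-zinc, pyruvate, antibiotics. Seeded at 5 × 10^5 cells/well in DMEM with FCS, switched to serum-free DMEM after 24 h. Compound added in DMSO (1% final), 30 min preincubation at 37 °C, 5% CO2. Then unlabeled + [3H]-E1 (50 nM final) for 30 min. Steroids extracted into diethylether. Mean of three determinations.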

Chain of Estrogen receptor beta (Homo sapiens) (Q92731 whole entry): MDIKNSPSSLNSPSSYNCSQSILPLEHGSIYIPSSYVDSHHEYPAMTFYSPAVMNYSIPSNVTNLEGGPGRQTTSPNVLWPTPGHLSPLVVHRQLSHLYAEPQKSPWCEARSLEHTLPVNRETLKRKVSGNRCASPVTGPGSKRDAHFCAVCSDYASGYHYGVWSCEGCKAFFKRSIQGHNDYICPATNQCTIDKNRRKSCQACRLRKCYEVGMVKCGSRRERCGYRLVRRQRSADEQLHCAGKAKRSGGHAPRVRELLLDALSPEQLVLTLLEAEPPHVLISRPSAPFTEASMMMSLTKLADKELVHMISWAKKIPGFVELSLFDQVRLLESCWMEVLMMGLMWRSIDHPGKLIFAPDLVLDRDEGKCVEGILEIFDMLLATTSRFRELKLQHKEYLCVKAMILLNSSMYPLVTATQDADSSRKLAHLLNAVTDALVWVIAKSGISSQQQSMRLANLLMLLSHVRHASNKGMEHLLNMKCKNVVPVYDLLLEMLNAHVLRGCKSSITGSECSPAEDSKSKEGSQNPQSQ

Row | Compound | inhibition [1] [%] | IC50 [2] [nM] | IC50 [3] [nM] | inhibition (Callithrix jacchus [4]) [%] | inhibition (Callithrix jacchus [5]) [%] | RBA [6] [%] | RBA [7] [%] | IC50 [8] [nM]
1 | O=[N+]([O-])c1ccc(S(=O)(=O)Nc2cccc(-c3c(O)ccc4cc(-c5cccc(O)c5)ccc34)c2)cc1 | > 30 | 49 | 1060 | 28 | 13 | < 0.1 | < 0.1 | 753
2 | Cc1cccc(S(=O)(=O)Nc2cccc(-c3c(O)ccc4cc(-c5cccc(O)c5)ccc34)c2)c1 |  | 33 | 446 | < 10 | 11 | < 0.1 | < 0.1 | 440
3 | O=S(=O)(Nc1cccc(-c2c(O)ccc3cc(-c4cccc(O)c4)ccc23)c1)c1ccccc1F |  | 29 | 749 | 19 | < 10 | < 0.1 | < 0.1 | 429
4 | O=S(=O)(c1ccccc1)n1ccc2c(-c3c(O)ccc4cc(-c5cccc(O)c5)ccc34)cccc21 |  | 32 | 391 | 79 | 43 | < 0.1 | < 0.1 | 1100
5 | O=S(=O)(Nc1cccc(-c2c(O)ccc3cc(-c4cccc(O)c4)ccc23)c1)c1ccc(F)cc1 |  | 53 | 834 | 24 | 20 | < 0.1 | < 0.1 | 637
6 | Cc1ccc(S(=O)(=O)Nc2cccc(-c3c(O)ccc4cc(-c5cccc(O)c5)ccc34)c2)cc1 |  | 35 | 367 | < 10 | 11 | < 0.1 | < 0.1 | 633
7 | O=S(=O)(c1ccccc1)n1ccc2ccc(-c3c(O)ccc4cc(-c5cccc(O)c5)ccc34)cc21 |  | 519 | 996 | 14 | 12 |  |  | 
8 | O=[N+]([O-])c1ccc(S(=O)(=O)Nc2cccc(-c3c(O)ccc4cc(-c5cccc(O)c5)ccc34)c2)c([N+](=O)[O-])c1 |  | 690 | 371 | 16 | 36 | < 0.1 | < 0.1 | 
9 | Cc1ccccc1S(=O)(=O)Nc1cccc(-c2c(O)ccc3cc(-c4cccc(O)c4)ccc23)c1 |  | 31 | 188 | 20 | < 10 | < 0.1 | < 0.1 | 525
10 | O=S(=O)(Nc1cccc(-c2c(O)ccc3cc(-c4cccc(O)c4)ccc23)c1)c1ccc(Br)cc1OC(F)(F)F | > 30 | 74 | 213 | < 10 | < 10 | < 0.1 | < 0.1 | 

The next compounds have a lower IC50 [2] than those just listed; values first:

Row | inhibition [1] [%] | IC50 [2] [nM] | IC50 [3] [nM] | inhibition (Callithrix jacchus [4]) [%] | inhibition (Callithrix jacchus [5]) [%] | RBA [6] [%] | RBA [7] [%] | IC50 [8] [nM] | Compound
11 | > 30 | 28 | 1100 | 25 | 18 | < 0.1 | < 0.1 | 316 | O=S(=O)(Nc1cccc(-c2c(O)ccc3cc(-c4cccc(O)c4)ccc23)c1)c1cccs1
12 |  | 25 | 825 | 25 | 30 | < 0.1 | < 0.1 | 555 | N#Cc1ccc(S(=O)(=O)Nc2cccc(-c3c(O)ccc4cc(-c5cccc(O)c5)ccc34)c2)cc1
13 |  | 19 | 352 | < 10 | 30 | < 0.1 | < 0.1 | 1010 | O=S(=O)(Nc1cccc(-c2c(O)ccc3cc(-c4cccc(O)c4)ccc23)c1)c1ccc(O)cc1
14 |  | 12 | 408 | 31 | < 10 | < 0.1 | < 0.1 | 240 | CC(=O)Nc1ccc(S(=O)(=O)Nc2cccc(-c3c(O)ccc4cc(-c5cccc(O)c5)ccc34)c2)cc1
